Key:
Acetylcholinesterase = biological target: T1, Acetylcholinesterase (Rattus norvegicus, UniProt P37136); assay: Inhibition of AChE in rat cortex after 15 mins by modified Ellman's method
T1 sequence (P37136 whole entry): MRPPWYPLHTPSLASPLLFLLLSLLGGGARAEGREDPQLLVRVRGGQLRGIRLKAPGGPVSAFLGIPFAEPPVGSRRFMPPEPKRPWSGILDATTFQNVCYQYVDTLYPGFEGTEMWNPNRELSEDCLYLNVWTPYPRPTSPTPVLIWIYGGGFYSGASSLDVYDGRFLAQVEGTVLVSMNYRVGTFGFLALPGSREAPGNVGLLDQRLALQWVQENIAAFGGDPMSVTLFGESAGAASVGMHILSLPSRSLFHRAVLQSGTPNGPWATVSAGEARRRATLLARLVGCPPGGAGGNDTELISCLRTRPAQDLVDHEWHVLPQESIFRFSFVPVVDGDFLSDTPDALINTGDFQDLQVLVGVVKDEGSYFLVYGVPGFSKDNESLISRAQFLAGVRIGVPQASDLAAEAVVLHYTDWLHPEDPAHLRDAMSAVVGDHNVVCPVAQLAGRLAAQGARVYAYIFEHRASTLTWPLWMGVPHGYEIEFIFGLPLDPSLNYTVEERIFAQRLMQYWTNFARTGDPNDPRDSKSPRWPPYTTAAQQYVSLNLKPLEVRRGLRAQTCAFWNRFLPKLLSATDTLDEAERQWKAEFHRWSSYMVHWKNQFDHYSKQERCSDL

Butyrylcholinesterase = Butyrylcholinesterase (Rattus norvegicus, UniProt Q9JKC1); assay: Inhibition of BChE in rat serum after 15 mins by modified Ellman's method; assay type: cell-free
Chain of Butyrylcholinesterase (Q9JKC1 whole entry): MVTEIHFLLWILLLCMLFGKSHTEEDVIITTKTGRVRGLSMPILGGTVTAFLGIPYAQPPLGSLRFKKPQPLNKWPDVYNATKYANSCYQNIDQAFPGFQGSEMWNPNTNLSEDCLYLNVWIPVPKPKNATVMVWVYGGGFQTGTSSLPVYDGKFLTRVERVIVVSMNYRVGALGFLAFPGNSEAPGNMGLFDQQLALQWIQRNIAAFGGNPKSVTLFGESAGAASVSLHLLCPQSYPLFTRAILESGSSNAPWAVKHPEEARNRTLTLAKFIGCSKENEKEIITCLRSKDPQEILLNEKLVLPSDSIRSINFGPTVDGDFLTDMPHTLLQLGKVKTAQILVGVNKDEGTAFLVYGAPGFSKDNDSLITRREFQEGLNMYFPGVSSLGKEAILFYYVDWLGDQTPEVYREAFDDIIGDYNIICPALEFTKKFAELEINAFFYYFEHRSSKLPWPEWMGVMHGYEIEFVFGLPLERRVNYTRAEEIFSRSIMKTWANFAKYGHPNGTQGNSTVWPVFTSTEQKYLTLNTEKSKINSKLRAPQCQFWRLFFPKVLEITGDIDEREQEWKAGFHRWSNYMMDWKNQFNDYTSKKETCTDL
In short: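 Enzyme source was rat serum. Substrate butyrylthiocholine iodide 0.4 mmol/L in sodium phosphate buffer ([…]). Serum was incubated with the test compound at several concentrations at 37 °C for 15 min. Activity was read spectrophotometrically by a modified Ellman method, with IC50 derived from the concentration series.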

Structure (SMILES)	IC50 (Acetylcholinesterase) [µM]	IC50 (Butyrylcholinesterase) [µM]
COc1cc2oc(-c3ccc(CN4CCCC4)cc3)cc(=O)c2cc1OC	0.055	89.7
CCN(C)Cc1ccc(/C=C/C(=O)c2cc(OC)c(OC)cc2O)cc1	0.126	> 100
CCN(CC)Cc1ccc(/C=C/C(=O)c2cc(OC)c(OC)cc2O)cc1	0.103	> 100
CCN(CC)Cc1cccc(/C=C/C(=O)c2cc(OC)c(OC)cc2O)c1	1.61	> 100
COc1cc(O)c(C(=O)/C=C/c2ccc(CN3CCCC3)cc2)cc1OC	0.037	> 100
COc1cc(O)c(C(=O)/C=C/c2cccc(CN3CCCC3)c2)cc1OC	0.047	77.3
COc1cc(O)c(C(=O)/C=C/c2ccc(CN3CCCCC3)cc2)cc1OC	0.122	> 100
CCN(C)Cc1ccc(-c2cc(=O)c3cc(OC)c(OC)cc3o2)cc1	0.336	> 100
CCN(CC)Cc1ccc(-c2cc(=O)c3cc(OC)c(OC)cc3o2)cc1	0.639	64.6
CCN(CC)Cc1cccc(-c2cc(=O)c3cc(OC)c(OC)cc3o2)c1	5.99	> 100
COc1cc2oc(-c3cccc(CN4CCCC4)c3)cc(=O)c2cc1OC	0.704	> 100
COc1cc2oc(-c3ccc(CN4CCCCC4)cc3)cc(=O)c2cc1OC	0.034	75.2
CCN(C)Cc1ccc(C2CC(=O)c3cc(OC)c(OC)cc3O2)cc1 (stereo not drawn)	4.67	> 100
CCN(CC)Cc1ccc(C2CC(=O)c3cc(OC)c(OC)cc3O2)cc1 (stereo not drawn)	4.97	> 100
CCN(CC)Cc1cccc(C2CC(=O)c3cc(OC)c(OC)cc3O2)c1 (stereo not drawn)	172	> 100
COc1cc2c(cc1OC)C(=O)CC(c1ccc(CN3CCCC3)cc1)O2 (stereo not drawn)	1.24	68.2
COc1cc2c(cc1OC)C(=O)CC(c1cccc(CN3CCCC3)c1)O2 (stereo not drawn)	5.36	> 100
COc1cc2c(cc1OC)C(=O)CC(c1ccc(CN3CCCCC3)cc1)O2 (stereo not drawn)	0.248	48
CCN(C)Cc1ccc(-c2coc3cc(OC)c(OC)cc3c2=O)cc1	0.171	61
CCN(CC)Cc1ccc(-c2coc3cc(OC)c(OC)cc3c2=O)cc1	0.599	> 100
CCN(CC)Cc1cccc(-c2coc3cc(OC)c(OC)cc3c2=O)c1	0.56	> 100
COc1cc2occ(-c3ccc(CN4CCCC4)cc3)c(=O)c2cc1OC	0.004	18.3
COc1cc2occ(-c3cccc(CN4CCCC4)c3)c(=O)c2cc1OC	0.07	> 100
COc1cc2occ(-c3ccc(CN4CCCCC4)cc3)c(=O)c2cc1OC	0.068	> 100

Reference: ChEMBL document CHEMBL1152562, “Design, synthesis and evaluation of flavonoid derivatives as potent AChE inhibitors” (Bioorg Med Chem, 2009)
